Series [1] has as its target T1, Oxysterols receptor LXR-beta (Homo sapiens) (UniProt P55055).
T1 sequence (whole entry): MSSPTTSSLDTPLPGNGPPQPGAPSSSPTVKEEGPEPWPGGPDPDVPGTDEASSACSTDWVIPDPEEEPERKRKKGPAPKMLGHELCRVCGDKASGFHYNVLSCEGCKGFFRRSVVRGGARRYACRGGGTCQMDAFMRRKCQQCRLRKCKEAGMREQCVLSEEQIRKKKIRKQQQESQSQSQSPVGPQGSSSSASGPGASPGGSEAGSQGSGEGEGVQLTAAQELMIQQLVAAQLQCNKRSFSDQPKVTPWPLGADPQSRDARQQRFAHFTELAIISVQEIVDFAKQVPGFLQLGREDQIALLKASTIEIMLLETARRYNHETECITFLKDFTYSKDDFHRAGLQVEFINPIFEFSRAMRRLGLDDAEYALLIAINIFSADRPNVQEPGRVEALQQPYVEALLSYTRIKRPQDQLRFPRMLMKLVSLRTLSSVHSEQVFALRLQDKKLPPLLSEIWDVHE
The series can be described thus: Agonist activity at LXR-beta in human HeLa cells assessed as induction of ABCA1 by beta-galactosidase/luciferase reporter gene assay relative to control. It is filed as cell-based. A digest of the protocol:
(§1)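 HeLa cells carrying endogenous LXRα and LXRβ receptors, transfected with an ABCA1 LXREx3 reporter construct; agonist-driven reporter induction measured.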
Background: A reporter such as luciferase makes a cellular process visible.

For series [2], the target named is T1, Oxysterols receptor LXR-beta (Homo sapiens). Put plainly: Agonist activity at LXR-beta in human whole blood assessed as ABCA1 gene induction by measuring ABCA1 mRNA level after 4 hrs by SYBR-Green dye-based Q-PCR analysis relative to pan agonist 2-(4-(5-(5-cyano-1-(2,4-difluorobenzyl)-6-oxo-4-(trifluoromethyl)-1,6-dihydropyridin-2-yl)thiophen-2-yl)-3-methylphenyl)acetic acid. It is filed as tissue-based.

The target of series [3] is Retinoic acid receptor RXR-alpha/oxysterols receptor LXR-alpha (Homo sapiens, UniProt Q13133). The series can be described thus: Displacement of [3H]-24,25-epoxycholesterol from human LXRalpha/RXRalpha expressed in baculovirus infected Sf9 cells by scintillation proximity analysis. A digest of the protocol:
(§2)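 Binding affinity measured using full-length LXRα–RXRα and LXRβ–RXRα heterodimers.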
Background: Loss of bound radioactivity is the signal in a displacement assay; it reports binding, not function.

For series [4], the target named is T1, Oxysterols receptor LXR-beta (Homo sapiens). Put plainly: Agonist activity at human LXR-beta expressed in African green monkey CV1 cells measured after 18 to 20 hrs by luciferase reporter gene assay relative to pan agonist 1-(2,4-difluorobenzyl)-2-oxo-6-(4-phenoxyphenyl)-4-(trifluoromethyl)-1,2-dihydropyridine-3-carbonitrile. It is filed as cell-based. To be noted: CV-1.

Series [5] concerns the target T2, Oxysterols receptor LXR-beta (Homo sapiens, UniProt P55055).
T2 sequence (P55055 whole entry): T1 sequence (whole entry)
The series can be described thus: Agonist activity at LXR-beta in human whole blood assessed as ABCA1 gene induction by measuring ABCA1 mRNA level after 4 hrs by SYBR-Green dye-based Q-PCR analysis. It is filed as tissue-based.

Series [6] concerns the target Retinoic acid receptor RXR-alpha/oxysterols receptor LXR-beta (Homo sapiens, UniProt P55055). The series can be described thus: Displacement of [3H]-24,25-epoxycholesterol from human LXRbeta/RXRalpha expressed in baculovirus infected Sf9 cells by scintillation proximity analysis. The procedure, abridged: as §2
Series [7] deals with T2, Oxysterols receptor LXR-beta. The series can be described thus: Agonist activity at human LXR-beta expressed in African green monkey CV1 cells measured after 18 to 20 hrs by luciferase reporter gene assay. It is filed as cell-based, CV-1.
Series [8] has the same target. Put plainly: Agonist activity at LXR-beta in human HeLa cells assessed as induction of ABCA1 by beta-galactosidase/luciferase reporter gene assay. It is filed as cell-based. The procedure, abridged: as §1
In series [9] the target is T3, Oxysterols receptor LXR-alpha (Homo sapiens, UniProt Q13133).
T3 sequence (Q13133 whole entry): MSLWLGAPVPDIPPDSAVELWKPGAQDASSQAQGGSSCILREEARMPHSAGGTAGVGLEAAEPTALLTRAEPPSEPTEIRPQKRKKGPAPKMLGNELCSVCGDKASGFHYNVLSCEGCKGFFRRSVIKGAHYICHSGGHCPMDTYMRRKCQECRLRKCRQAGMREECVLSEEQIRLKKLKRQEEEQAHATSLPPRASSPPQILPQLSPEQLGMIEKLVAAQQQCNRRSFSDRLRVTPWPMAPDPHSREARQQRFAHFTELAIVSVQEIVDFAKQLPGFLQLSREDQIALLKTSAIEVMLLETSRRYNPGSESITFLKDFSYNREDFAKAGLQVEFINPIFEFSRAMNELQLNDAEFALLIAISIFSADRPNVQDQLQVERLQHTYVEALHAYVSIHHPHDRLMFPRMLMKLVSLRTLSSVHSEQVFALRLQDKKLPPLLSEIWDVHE
Put plainly: Agonist activity at human LXR-alpha expressed in African green monkey CV1 cells measured after 18 to 20 hrs by luciferase reporter gene assay. It is filed as cell-based, CV-1.

Series [10] concerns the target T3, Oxysterols receptor LXR-alpha. Put plainly: Agonist activity at human LXR-alpha expressed in African green monkey CV1 cells measured after 18 to 20 hrs by luciferase reporter gene assay relative to pan agonist 1-(2,4-difluorobenzyl)-2-oxo-6-(4-phenoxyphenyl)-4-(trifluoromethyl)-1,2-dihydropyridine-3-carbonitrile. To be noted: CV-1, human; read-out: Efficacy. It is filed as cell-based.

The target in series [11] is Alpha-1-acid glycoprotein 1 (Homo sapiens, UniProt P02763). The series can be described thus: Binding affinity to human alpha-1-AGP at 1 uM measured after 4 hrs by equilibrium dialysis method relative to control. It is filed as ADME. The following applies: for PB: isolated protein, 4 h, 1 µM. In general terms: Equilibrium dialysis compares concentrations on both sides of a semipermeable membrane.

A further series has as its target Albumin (Homo sapiens, UniProt P02768). Put plainly: Binding affinity to human serum albumin at 1 uM measured after 4 hrs by equilibrium dialysis method relative to control. To be noted: isolated protein, 4 h, 1 µM. It is filed as ADME.
The nature of series [12]: Clearance in cynomolgus monkey at 0.2 mg/kg, iv administered as cassette dose by LC/MS/MS analysis. The class given is ADME, organism-based, Macaca fascicularis. The following applies: in vivo.
Series [13] is described as follows: Half life in cynomolgus monkey at 0.2 mg/kg, iv administered as cassette dose by LC/MS/MS analysis. The class given is ADME, organism-based, Macaca fascicularis. To be noted: in vivo.

Consider eleven molecules from ChEMBL document CHEMBL3867488 (ACS Med Chem Lett, 2016).

Usually Ki stands for the equilibrium dissociation constant of an inhibitor or competing ligand from its target. One may read the EC50 as the concentration that produces a half-maximal response. For orientation: clearance means the rate of elimination divided by the concentration. As usually defined, the half-life is how long it takes for the measured level to halve.

Sequence of Retinoic acid receptor RXR-alpha/oxysterols receptor LXR-beta (P19793 whole entry, one chain of several): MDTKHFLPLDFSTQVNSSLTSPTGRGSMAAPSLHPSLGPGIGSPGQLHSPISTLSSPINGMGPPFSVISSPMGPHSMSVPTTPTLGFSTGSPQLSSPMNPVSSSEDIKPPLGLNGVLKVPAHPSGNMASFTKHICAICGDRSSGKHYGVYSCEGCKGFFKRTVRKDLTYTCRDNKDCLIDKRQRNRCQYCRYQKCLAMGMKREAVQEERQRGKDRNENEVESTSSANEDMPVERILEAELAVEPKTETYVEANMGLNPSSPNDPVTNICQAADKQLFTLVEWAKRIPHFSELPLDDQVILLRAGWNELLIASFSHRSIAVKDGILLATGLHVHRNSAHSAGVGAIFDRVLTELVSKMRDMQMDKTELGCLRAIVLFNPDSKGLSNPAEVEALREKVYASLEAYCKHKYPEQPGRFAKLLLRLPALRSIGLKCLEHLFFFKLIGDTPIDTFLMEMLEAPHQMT
Sequence of Retinoic acid receptor RXR-alpha/oxysterols receptor LXR-alpha (P19793 whole entry, one chain of several): as above
Sequence of Albumin (P02768 whole entry): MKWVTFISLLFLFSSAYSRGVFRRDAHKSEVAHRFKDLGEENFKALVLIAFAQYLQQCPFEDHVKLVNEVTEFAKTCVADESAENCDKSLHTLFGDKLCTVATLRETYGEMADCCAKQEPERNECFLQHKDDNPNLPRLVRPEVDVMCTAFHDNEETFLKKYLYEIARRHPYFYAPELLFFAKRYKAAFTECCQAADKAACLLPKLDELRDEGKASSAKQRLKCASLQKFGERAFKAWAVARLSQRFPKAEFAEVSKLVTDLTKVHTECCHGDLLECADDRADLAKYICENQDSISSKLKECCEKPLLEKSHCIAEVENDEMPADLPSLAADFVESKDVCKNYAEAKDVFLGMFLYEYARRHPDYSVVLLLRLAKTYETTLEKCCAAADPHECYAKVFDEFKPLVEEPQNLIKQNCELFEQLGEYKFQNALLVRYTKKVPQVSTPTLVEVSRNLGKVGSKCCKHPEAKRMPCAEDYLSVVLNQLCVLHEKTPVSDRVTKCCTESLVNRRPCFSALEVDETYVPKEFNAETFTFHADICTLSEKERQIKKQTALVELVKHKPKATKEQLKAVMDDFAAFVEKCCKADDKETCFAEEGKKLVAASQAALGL
Sequence of Alpha-1-acid glycoprotein 1 (P02763 whole entry): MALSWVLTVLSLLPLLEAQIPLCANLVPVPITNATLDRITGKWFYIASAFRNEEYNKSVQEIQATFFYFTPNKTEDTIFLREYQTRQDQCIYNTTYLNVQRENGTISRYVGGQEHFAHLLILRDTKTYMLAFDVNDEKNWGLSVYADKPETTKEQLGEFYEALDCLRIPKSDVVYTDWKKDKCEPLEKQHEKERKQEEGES

For `CC(C)(O)c1cn(-c2ccc(-c3cc(F)c(CO)c(S(C)(=O)=O)c3)cc2Cl)c(C(C)(C)c2c(Cl)cccc2Cl)n1`, the values for the Efficacy in series [1], in series [2] and in series [4] were 12%, 16% and 51%, respectively. For the same molecule, the Ki was found to be 50 nM in [3] and 48 nM in series [6]. Moreover, the EC50 in [5] came out at 5 nM; in series [7], 27 nM; in [8] it was 2 nM; in series [9], 8 nM. Also, the Emax in series [10] came out at 6%.
On to `CC(C)(O)c1cn(-c2ccc(-c3cc(F)c(CO)c(S(C)(=O)=O)c3)cc2F)c(C(C)(C)c2c(F)cccc2Cl)n1`, for which the Efficacy came out at 30% in [1], 33% in [2] and 86% in series [4]. For the same molecule, the results for the inhibition constant Ki in series [3] and in [6] were 70 nM and 14 nM, respectively. For the same molecule, the EC50 in series [5] was determined as 41 nM; in series [7], 20 nM; in series [8], 1 nM; in series [9], 11 nM. The Emax in [10] is 15%.
For the molecule `CC(C)(O)c1cn(-c2ccc(-c3cccc(S(C)(=O)=O)c3)cc2)c(C(C)(C)c2c(Cl)cccc2Cl)n1`, the values for the Efficacy in series [1], in [2] and in series [4] were 42%, 32% and 41%, respectively. In addition, the fraction unbound at 4 h, 1 µM in [11] (human alpha-1-acid glycoprotein, read-out: PB) is 0.004 to 0.01. In addition, the Ki in series [3] was 16 nM; in series [6], 11 nM. Also, the EC50 in series [5] is 380 nM; in series [7] it was 170 nM; in series [8], 18 nM; in series [9], 99 nM. The PB at Albumin turned out to be 97.9%. In addition, the Emax in series [10] is 20%.
`CC(C)(O)c1cn(-c2ccc(-c3cc(F)c(CO)c(S(C)(=O)=O)c3)cc2)c(Cc2c(Cl)cccc2Cl)n1`: the Efficacy is 43% in [1], 51% in [2] and 54% in series [4]. The Ki amounted to 75 nM in series [3] and 11 nM in series [6]. Besides, the EC50 in series [5] amounted to 42 nM; in [7] it was 140 nM; in series [8] it was 5 nM; in series [9], 69 nM. For the same molecule, the Emax in series [10] was 17%.
With `CC(C)(O)c1cn(-c2ccc(-c3cc(F)c(CO)c(S(C)(=O)=O)c3)cc2F)c(C(C)(C)c2ccccc2Cl)n1`, the figures for the Efficacy in [1], in series [2] and in series [4] were 29%, 35% and 79%, respectively. Further, the Ki in [3] worked out at 9 nM; in [6], 18 nM. Moreover, the EC50 in [5] stood at 46 nM; in [7] it was 50 nM; in series [8], 2 nM; in series [9], 57 nM. The Emax in [10] came to 25%.
For `CC(c1c(Cl)cccc1Cl)c1nc(C(C)(C)O)cn1-c1ccc(-c2cc(F)c(CO)c(S(C)(=O)=O)c2)cc1F` (stereo not given), the values for the Efficacy in series [1], in series [2] and in series [4] were 9%, 17% and 67%, respectively. Moreover, the Ki in series [3] was found to be 17 nM; in series [6], 13 nM. The concentration giving a half-maximal response (EC50) in [5] turned out to be 23 nM; in series [7], 25 nM; in [8], 2 nM; in series [9] it was 12 nM. The Emax in series [10] was found to be 18%.
With `CC(C)(O)c1cn(-c2ccc(-c3cc(F)c(CO)c(S(C)(=O)=O)c3)cc2)c(C(C)(C)c2c(Cl)cccc2Cl)n1`, the Efficacy was determined as 23% in series [1], 43% in series [2] and 72% in series [4]. For the same molecule, the Ki was found to be 38 nM in [3] and 6 nM in series [6]. Moreover, the EC50 amounted to 15 nM in [5], 42 nM in series [7], 3 nM in series [8] and 30 nM in series [9]. Further, the Emax in series [10] was found to be 25%.
Regarding `CC(C)(O)c1cn(-c2ccc(-c3cc(F)c(CO)c(S(C)(=O)=O)c3)cc2)c(C(C)(C)c2ccccc2F)n1`, the results for the Efficacy in [1], in [2] and in series [4] were 15%, 28% and 68%, respectively. In addition, the Ki was determined as 81 nM in series [3] and 14 nM in series [6]. For the same molecule, the EC50 in [5] was found to be 43 nM; in [7], 160 nM; in series [8], 12 nM; in series [9] it was 130 nM. Also, the Emax in series [10] was 13%.
On to `CC(C)(O)c1cn(-c2ccc(-c3cc(F)c(CO)c(S(C)(=O)=O)c3)cc2)c(C(C)(C)c2ccccc2Cl)n1`, for which the Efficacy stood at 43% in [1], 47% in series [2] and 83% in series [4]. For the same molecule, the PB in series [11] was 86.6%; at Albumin, 95.5%. Further, the inhibition constant Ki in [3] was determined as 53 nM; in series [6], 10 nM. For the same molecule, the EC50 in [5] is 57 nM; in [7], 72 nM; in [8], 8 nM; in [9], 76 nM. The molecule also came in with a clearance in series [12] of 8.4 mL/min/kg. Further, the Emax in [10] is 29%. Besides, the half-life in series [13] was 5.6 h.
Turning to `CC(C)(O)c1cn(-c2ccc(-c3ccc(CO)c(S(C)(=O)=O)c3)cc2)c(C(C)(C)c2ccccc2Cl)n1`, the Efficacy in [1] turned out to be 56%; in [2] it was 46%; in [4], 74%. The PB worked out at 90.2% in series [11] and 96.1% at Albumin. Also, the figures for the Ki in series [3] and in [6] were 74 nM and 13 nM, respectively. In addition, the EC50 stood at 300 nM in series [5], 170 nM in series [7], 12 nM in series [8] and 110 nM in series [9]. For the same molecule, in series [10], the Emax was 46%.
`CC(O)c1ccc(-c2ccc(-n3cc(C(C)(C)O)nc3C(C)(C)c3ccccc3Cl)cc2)cc1S(C)(=O)=O` (stereo not given): the results for the Efficacy in series [1], in series [2] and in series [4] were 68%, 47% and 93%, respectively. In addition, the Ki in series [3] was 180 nM; in [6], 40 nM. For the same molecule, the EC50 in series [5] came out at 870 nM; in series [7], 220 nM; in [8], 21 nM; in [9] it was 120 nM. For the same molecule, the clearance in [12] amounted to 5.6 mL/min/kg. Also, the Emax in [10] was 47%. Besides, the half-life in series [13] is 5.5 h.
